A selection: hits, their analogues and other compounds. The true share with any hit is near 3.2%.
AF4-AF9 inh: inhibitors of human MLL-AF4/AF9 interaction | inhibition, % at 10 µM | 0.47% of 350,000 active | P42568 | AlphaScreen, biotin-AF4 peptide binding to FLAG-AF9;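 active = every replicate reaching a set inhibition limit, whatever the replicate mean, cut at about 25% in these data; inconclusive = mean inhibition reaches that limit but some replicates miss it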;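 note: 0% = plate neutral control median and 100% = total signal loss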
Target sequence (P42568 whole entry, looked up): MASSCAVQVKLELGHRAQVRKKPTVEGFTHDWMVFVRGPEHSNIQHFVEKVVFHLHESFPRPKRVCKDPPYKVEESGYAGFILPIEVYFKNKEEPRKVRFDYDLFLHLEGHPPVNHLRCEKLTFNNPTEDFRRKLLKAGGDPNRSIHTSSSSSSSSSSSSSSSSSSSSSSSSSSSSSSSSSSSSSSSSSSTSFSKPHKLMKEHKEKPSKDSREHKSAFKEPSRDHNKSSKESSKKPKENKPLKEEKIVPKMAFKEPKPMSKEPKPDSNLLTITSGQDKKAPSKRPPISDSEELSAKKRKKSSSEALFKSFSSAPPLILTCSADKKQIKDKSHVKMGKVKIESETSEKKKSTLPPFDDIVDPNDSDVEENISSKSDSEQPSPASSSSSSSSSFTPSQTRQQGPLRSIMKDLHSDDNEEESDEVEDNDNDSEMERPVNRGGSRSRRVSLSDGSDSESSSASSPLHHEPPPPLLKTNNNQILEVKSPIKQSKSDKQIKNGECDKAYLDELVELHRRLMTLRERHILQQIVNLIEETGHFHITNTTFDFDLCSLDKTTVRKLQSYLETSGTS
Cneo AK release: Cryptococcus neoformans lysis via adenylate kinase release; C. neoformans lysis, adenylate kinase release luminescence, 4 h; normalised: neutral wells 0, clomiphene wells 100; lysis activity, % at 15 µM; 0.2% of 360,000 active; AID 651654;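 active = mean lysis activity across replicates of at least 80%, whatever share of replicates individually reach that level; inactive = mean lysis activity below 80%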
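Material – Cryptococcus neoformans yeast cells · Quantity – 5 × 10^6 yeast cells/mL · Buffer or medium – YPD medium · Compound – single dose · Timing – 4 h static compound exposure, 37 °C, read 1 h post-reagent · Signal – adenylate kinase release luminescence · Read-out basis – lysis from increased AK signal · Benchmarks – Clomiphene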
DENV2 CPE: DENV2-induced cell death inhibition; DENV2-infected cells, cytopathic effect rescue, plate reader; CPE inhibition, % at 9.99 µM; 1.7% of 350,000 active; AID 651640; in the data active = CPE inhibition above about 20%, passing the limit was not always enough; inconclusive = no clear call, values can overlap the other calls; tested in BHK-21 cells;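 note: 0% = median of neutral control wells and 100% = median of positive control wells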
PfHsp90 yeast 2: reduces growth (ATP signal) of yeast expressing P. falciparum Hsp90 | inhibition, % at 9.4 µM | 0.32% of 310,000 active | S. cerevisiae expressing PfHsp90, BacTiter-Glo ATP, 48 h; yeast lacking PDR1 and PDR3 efflux regulators;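 active = every replicate shows inhibition above about 80%, whatever the replicate mean, limit read from the data; inconclusive = mean inhibition reaches the set limit but some replicate falls short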;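 note: 0% = DMSO neutral controls and 100% = 20 µM radicicol positive controls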
S100A4 inh HTS: blocks human S100A4 binding to myosin IIA peptide; P26447; S100A4/TAMRA-MyoIIA peptide fluorescence polarization; inhibition, % at 10.7 µM; 0.14% of 360,000 active;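 active = mean inhibition of at least 70% across replicates, with every replicate also reaching that level; inconclusive = mean inhibition reaches 70% but some replicates fall short; inactive = mean inhibition below 70%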
Target sequence (P26447 whole entry, looked up): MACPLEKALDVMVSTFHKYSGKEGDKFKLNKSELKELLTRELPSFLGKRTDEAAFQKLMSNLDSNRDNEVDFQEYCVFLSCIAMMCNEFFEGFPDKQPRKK
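Material: S100A4 monomer (human). Medium: Calcium-containing HEPES buffer, pH 7.2. Probe or stimulus: labelled myosin peptide probe, 5 nM. Compound dosing: one concentration per compound. Timing: polarization read 5 min after assay mix addition, stable 5–60 min. Benchmarks: DMSO as neutral control, TFP as positive control.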
rRNA inh HTS: inhibits bacterial ribosomal RNA function over humanized ribosomes | AID 720706 | GFP signal change (wild-type ribosome), % (concentration not given with the values) | 1.6% of 350,000 active | E. coli WT GFP vs humanized-ribosome RFP mutants, fluorescence, 24 h; stronger effect = lower value; DMSO median 0, no signal -100;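 active = significant combined selectivity score with lowered wild-type GFP, culture density cut under 30%, mutant RFP and density less affected; inactive = any of these conditions unmet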
The depositor's hits bear a star; u = inconclusive; x = no result shown; ! = not active in a repeat.

SMILES | AF4-AF9 inh | Cneo AK release | DENV2 CPE | PfHsp90 yeast 2 | S100A4 inh HTS | rRNA inh HTS
CC12CC3CC(C)(C1)CC(C(=O)NC(=S)N1CCCCC1)(C3)C2 | -23 | 111* | 3 | -23 | 2 | -17
CCN(CC)S(=O)(=O)c1ccc2c(c1)nc(CCC(=O)OCC(=O)Nc1c(F)cccc1F)n2C | -2 | x | 45* | -17 | -9 | -4
COc1ccc(CN2C(=O)NC3(CCOc4ccccc43)C2=O)cc1F (configuration not stated) | 2 | x | -2 | 2 | 12 | x
COc1ccc([Si](C)(C)[C@H]2[C@H](CCO)O[C@@]3(C(=O)N(Cc4ccccc4)c4ccc(N5CCOC5=O)cc43)[C@@H]2C)cc1 | -13 | 7 | 20* | x | -2 | x
Cc1cc(C(=O)N2CCC(Cc3ccccc3)CC2)ccc1[N+](=O)[O-] | 3 | -6 | -7 | 35 | 2 | -31*
Brc1ccccc1CN1CCN(Cc2c[nH]c3ccccc23)CC1 | 14 | x | 13 | x | -6 | -23*
COc1ccc(C2=Nc3ccccc3NC(=O)C2N(Cc2ccccc2)C(=O)C2=NNC(=O)CC2)cc1 (configuration not stated) | 3 | 1 | -7 | x | 2 | -23*
C[C@H](CO)N1C[C@H](C)[C@@H](CN(C)C(=O)CCN2CCCCC2)Oc2ncc(C#CCN(C)C)cc2C1=O | 0 | -10 | 11 | x | -2 | 1
COc1ccc(C#Cc2ccc3c(c2)[C@H]2[C@H](CCN2C(=O)c2ccncc2)[C@H](CO)N3)cc1 | x | -10 | -4 | x | x | -1
COc1ccccc1-c1cncc(NC(C)=O)n1 | -8 | 2 | 27* | x | -2 | 10
Cc1noc(C)c1NC(=O)N(C)C[C@@H]1Oc2ccc(N(C)C)cc2C(=O)N([C@@H](C)CO)C[C@@H]1C | -5 | -6 | 15 | x | 9 | 0
CCOC(=O)c1c(C)[nH]c(C(=O)OCC(=O)N(CC)c2c(N)n(Cc3ccccc3)c(=O)[nH]c2=O)c1C | 2 | 0 | -5 | x | -14 | -6
C[C@H](CO)N1C[C@H](C)[C@@H](CN(C)C(=O)Nc2cccc(C(F)(F)F)c2)OCc2ccccc2-c2c(n(C)c3ccccc23)C1=O | 8 | x | 11 | x | 6 | 1
O=C(Nc1nc(-c2ccco2)c(-c2ccco2)s1)c1c(F)cccc1Cl | 3 | -1 | -1 | -18 | -12 | -9
C[C@H]1CCCCO[C@H](CN(C)C(=O)CCC(F)(F)F)[C@@H](C)CN([C@@H](C)CO)C(=O)c2cc(NS(=O)(=O)c3cn(C)cn3)ccc2O1 | 0 | -2 | -1 | x | -14 | 1
CCOc1ccc(/C=C2\SC(=S)N(NS(=O)(=O)c3ccc(C)cc3)C2=O)cc1OC | 6 | 0 | 3 | 10 | 0 | -24*
CCOC(=O)c1c(-c2ccccc2)oc2ccc(OCC(O)CNCCN(C)C)cc12 (configuration not stated) | 34* | 1 | 5 | 46 | -9 | -55
CCCOc1ccccc1OCC(=O)Nc1ccc(S(=O)(=O)N2CCCCC2)cc1 | 3 | 2 | u | 2 | -11 | -6
C[C@H](CO)N1C[C@H](C)[C@H](CN(C)C(=O)CCCN(C)C)OCCCC[C@H](C)Oc2ccc(NC(=O)Cc3ccccc3)cc2C1=O | -4 | -3 | 98* | x | -17 | 2
Cc1onc(-c2ccccc2Cl)c1C(=O)Nc1nn[nH]n1 | -3 | 0 | 3 | -4 | -23 | -31*
C[C@H](CO)N1C[C@H](C)[C@H](CN(C)C(=O)Nc2ccc(F)cc2)Oc2ccc(NC(=O)Cc3ccccc3)cc2CC1=O | -1 | -1 | 12 | x | 19 | 4
COc1cccc(C(O)c2nc(-c3cc(F)cc(F)c3)cs2)c1 (configuration not stated) | -5 | 1 | 30* | x | -3 | -34
CN(C)CCCNC(=O)C[C@H]1CC[C@@H]2[C@@H](COc3ccc(NC(=O)NC4CCCC4)cc3C(=O)N2C)O1 | x | x | x | x | x | 2
CCOc1cc(S(=O)(=O)NC2CCCCCC2)ccc1F | x | 3 | x | 108* | x | x
Cc1ccccc1C(=O)Nc1ccc(C(=O)N/N=C/c2ccc(O)c(Br)c2)cc1 | -1 | x | 5 | -19 | -1 | -19*
SMILES | AF4-AF9 inh | Cneo AK release | DENV2 CPE | PfHsp90 yeast 2 | S100A4 inh HTS | rRNA inh HTS
COc1ccccc1-c1cc(NC(C)=O)c2ncc(-c3cccc(C(C)=O)c3)n2c1 | -1 | -1 | u | x | 0 | 1
COc1ccc(CN(C)C[C@@H]2OCCCC[C@H](C)Oc3ccc(NC(=O)Nc4ccc5c(c4)OCO5)cc3C(=O)N([C@H](C)CO)C[C@H]2C)cc1 | 25* | 3 | 7 | x | -3 | -26
C[C@@H]1CCCCO[C@H](CN(C)S(=O)(=O)c2ccccc2)[C@@H](C)CN([C@H](C)CO)C(=O)c2cc(NC(=O)Nc3ccc4c(c3)OCO4)ccc2O1 | 1 | 0 | 91* | x | -9 | 3
CC(C)CC#Cc1ccc2c(c1)O[C@H](CN(C)C(=O)Cc1cccnc1)[C@H](C)CN([C@H](C)CO)S2(=O)=O | 4 | -1 | 2 | x | 7 | -1
C[C@H](CO)N1C[C@H](C)[C@@H](CN(C)Cc2ccccc2)Oc2c(cccc2N(C)C)C1=O | -6 | 19 | 3 | x | 15 | -4
CCC(=O)C1CCCN(C(=O)c2ccc3nc(-c4cccc(OC)c4)oc3c2)C1 (configuration not stated) | 1 | -3 | -10 | -71 | -1 | -10
N#Cc1ccc(CN2CCN(C(=O)CC(NC(=O)c3ccccc3)c3ccccc3)CC2)cc1 (configuration not stated) | -7 | -6 | 63* | 13 | -2 | 5
CC(=O)N1[C@H](C(=O)N[C@H](C)c2ccccc2)[C@@H](CO)[C@@H]2Cn3c(cccc3=O)[C@@H]21 | 0 | 1 | -1 | x | 110* | -3
Nc1ccc(Nc2nc(-c3ccncc3)cs2)cc1 | 5 | -1 | 6 | -22 | 0 | -17*
COc1ccccc1OCCNC(=O)c1ccc(Br)cc1 | -7 | -2 | 0 | 97* | -6 | -10
Brc1csc2ncccc12 | -3 | x | 1 | 4 | -7 | 10
C[C@@H]1CN([C@@H](C)CO)S(=O)(=O)c2ccc(Br)cc2O[C@@H]1CN(C)Cc1ccc2c(c1)OCO2 | 10 | -2 | 1 | x | 9 | -34*!
CO[C@@H]1CN(C)C(=O)c2ccc(NC(=O)C3CC3)cc2OC[C@H](C)N(CCc2ccccc2)C[C@@H]1C | -1 | 48 | -1 | x | -8 | -1
CO[C@H]1CN(C)C(=O)c2cc(NC(C)=O)ccc2OC[C@H](C)N(Cc2nccs2)C[C@@H]1C | -9 | -4 | 32* | x | 1 | 0
Cc1ccc(-c2cc(C(=O)N/N=C/c3ccc(F)cc3)n[nH]2)o1 | 4 | 0 | -1 | -47 | 0 | -24*
Cc1nnc(C)n1/N=C/c1cc(Br)cc(Br)c1O | x | 0 | x | 101* | x | x
CCC(=O)Nc1sc(Cc2ccccc2)c(C)c1C(N)=O | 0 | x | -4 | 15 | 3 | -51
O=C(C1CCCN(S(=O)(=O)c2cccc3nonc23)C1)N1CCN(c2ccccc2)CC1 (configuration not stated) | 5 | 0 | -2 | 24 | -5 | -29*
